Bioassay records: PubChem BioAssay, several laboratories
Only a selection was taken, and hits are over-represented in it overall.
CHOP inh – blocks CHOP induction under ER stress; CHO-K1 CHOP-promoter luciferase, tunicamycin-induced, 15-18 h; inhibition, % at 10 µM; 220,000 tested, 3.8% active; AID 2732;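 active = compounds that reduced the stress-induced luciferase reporter signal by more than about 70% of percent inhibition, limit read from the data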
UPR CHOP act – apoptotic UPR (CHOP) activation; CHO-CHOP luciferase reporter, luminescence; percent of tunicamycin response over DMSO baseline; activation, % at 10 µM; 330,000 tested, 0.34% active;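 active = at 10 µM dose, activation of 40% or more, normalized to positive control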
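System: CHO-CHOP luciferase reporter cell line | Buffer or medium: F12 medium containing 10% fetal bovine serum | Doses: One dose, 10 µM in 0.5% DMSO | Times: 6 h compound exposure at 37 °C after overnight seeding | Signal: Luciferase luminescence | Read-out: % activation vs tunicamycin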
UPR XBP1 act – activators of adaptive arm of unfolded protein response (XBP1) | CHO-XBP1 luciferase reporter, IRE1-XBP1 UPR activation, luminescence; percent of tunicamycin response, DMSO as zero | activation, % at 20 µM | 330,000 tested, 0.33% active;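 active = versus positive control, 20 µM dose yields 30% or more activation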
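Signal: luciferase luminescence; Assay system: CHO-XBP1 luciferase reporter cells; Amount: one thousand reporter cells per well; Dosing: 20 µM single concentration, DMSO 1%; Benchmarks: high control tunicamycin 10 µg/mL final, low control DMSO vehicle only; Schedule: 6 h compound exposure at 37 °C, 5% CO2; Evaluation: percent activation relative to tunicamycin reference.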
L major viab – inhibitors of Leishmania major promastigote growth; AID 1063; Leishmania major promastigotes, resazurin fluorescence viability; inhibition, % at 10 µM; 200,000 tested, 9% active; in the data active = inhibition above about 50%;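 note: promastigotes grown with compound for 44 hours at 28 °C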
Dynein cargo inh – blocks dynein driven cargo transport along microtubules. 220,000 tested, 0.47% active. 3617.4 mouse cells, GR-EGFP nuclear translocation imaging; test concentration mostly 20 µM; stimulated with dexamethasone, 1 µM; active compounds read low. z-score, hits read low. AID 1381;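 active = plate z-score of nuclear minus cytoplasmic receptor signal below a set negative limit, without overly bright fluorescence or cell loss, cut at about -3.5 in these data, passing the limit was not always enough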;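 note: z-score of nuclear minus cytoplasmic ring GR-EGFP intensity difference per well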
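Buffer or medium: tet-free, stripped-serum medium; reagent: dexamethasone at 1.0 µM final, 30 min; incubation: 48 h induction, 1 h compound, 30 min dex at 37 °C; measured by: formaldehyde fixation, Hoechst nuclear stain, 10x automated fluorescence imaging; read-out: nuclear-to-cytoplasmic GR-EGFP distribution per well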
T cruzi inh – blocks replication of Trypanosoma cruzi; inhibition, % (no concentration beside the values); 300,000 tested, 1.4% active; T. cruzi beta-gal in NIH3T3, luminescence, 90 h;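 active = mean inhibition across valid replicates above about 55%, limit read from the data; inconclusive = mean below that limit but half or more replicates reach it; inactive = mean below it, under half of replicates reach it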;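 note: signal also drops with host cell toxicity which is not excluded here; higher percent means less beta-gal luminescence so fewer parasites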
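Read-out: Parasite load inhibition, % | Test system: Mouse NIH/3T3 fibroblasts infected with β-gal-expressing T. cruzi Tulahuen C4 | Amount: 5,000 cells/well | Medium: DMEM, 2% fetal bovine serum | Signal: GalScreen β-gal luminescence, detergent lysis, 60 min | Timing: 3 h attach, ≥90 h co-culture | Also added: Tulahuen C4 trypomastigotes, 5000/well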
Of the large screens only hits and unclear results are named; the others gave an inactive call.

Cc1ccc2c(c1)c1c(n2CC(O)Cn2nc(C)c(Br)c2C)C(=O)CCC1 (configuration not stated)	CHOP inh 72
O=C(c1ccc(Cl)cc1)N1CCC(O)(CSc2ccccc2)CC1	none (no result: Dynein cargo inh)
Cc1ccsc1/C=C/c1ccc2cccc(O)c2n1	L major viab 98
CC[N+](CC)(CC)C/C=C/CN1CCCCC1	L major viab 58
CC(C)Sc1ncnc2c1oc1ccccc12	CHOP inh 74.5
CC1(c2ccccc2)NC(=O)N(CC(=O)Nc2ccc3c(c2)CCC3)C1=O (configuration not stated)	none (no result: CHOP inh, L major viab, Dynein cargo inh, T cruzi inh)
CCN(c1cccc(C)c1)C(C(=O)Nc1ccc(OC)cc1)c1cc2c(cc1[N+](=O)[O-])OCO2 (configuration not stated)	L major viab 78.5
CCOc1ccc(NC(=O)Nc2cc(C(C)C)ccc2C)cc1	CHOP inh 93 (no result: L major viab)
CNC(=S)NNC(=O)c1cc(-c2cccnc2)nc2ccccc12	none (no result: CHOP inh, L major viab, Dynein cargo inh)
CCOc1ccccc1N1CCN(C(=O)NCc2ccc(C)cc2)CC1	none (no result: CHOP inh, L major viab, Dynein cargo inh)
Cc1ccc(NC(=O)c2ccc(-c3nn(C)c(=O)c4ccccc34)cc2)cc1	CHOP inh 74
Brc1cccc(OCCCCN2CCCCC2)c1	L major viab 98
O=C(NNc1nc(-c2ccccc2)c2cc(Br)ccc2n1)c1ccc(S(=O)(=O)N2CCCCC2)cc1	none
COc1ccc(S(=O)(=O)N(CCCN2CCOCC2)Cc2cccc3ccccc23)cc1	L major viab 99
COc1ccc(-c2nnc(SCc3nc4ccccc4s3)n2C(C)C)cc1	L major viab 84
O=C(c1ccc(COc2ccccc2Br)o1)N1N=C(C(F)F)CC1(O)C(F)F (configuration not stated)	CHOP inh 89
O=C(Nc1nnc(-c2ccccc2Cl)o1)c1ccco1	none
COc1ccc(Nc2nc(N3CCCC3)nc(N3CCCC3)n2)c(OC)c1	T cruzi inh inconclusive
COC(=O)c1cc(C)sc1NC(=O)CSc1ncccn1	none (no result: CHOP inh, L major viab, Dynein cargo inh)
C=CCNC(=O)COc1ccc(S(=O)(=O)NC2CCCCC2)cc1	none
COCCN(C(=S)Nc1ccc(C)cc1)C(C)c1cccnc1 (configuration not stated)	L major viab 80
CCCCn1c(=O)[nH]c(=O)c2c1nc(-c1ccccc1F)n2Cc1ccccc1OC	none
CCOC(=O)CSc1nc(C)cc(C)c1C#N	none
CCOC(=O)C1CCCN(C(=O)c2cc3ccccc3oc2=O)C1 (configuration not stated)	none
Cc1ccc(C)c(OCC(=O)N/N=C/c2c(C)nn(-c3ccccc3)c2Cl)c1C	none
CN(C)C(=O)c1ccc(NC(=O)COC(=O)C2CCN(S(=O)(=O)c3ccc4c(c3)OCCO4)CC2)cc1	none (no result: CHOP inh, L major viab, Dynein cargo inh)
COC(=O)CSC1=C(C#N)C(c2ccc3c(c2)OCO3)C2=C(CCCC2=O)N1 (configuration not stated)	none
CC1=NN(c2ccc(C)c(C)c2)C(=O)/C1=C/c1ccc2c(c1)n(C)c(=O)n2C	L major viab 97
O=C(C1CCCN(S(=O)(=O)c2cccc3nonc23)C1)N1CCN(c2ccccc2Cl)CC1 (configuration not stated)	none
Cc1cc(C)n(CC(=O)N/N=C/c2cc(Br)cc([N+](=O)[O-])c2O)n1	T cruzi inh 65
Cc1[nH]c2c(Cl)cccc2c(=O)c1CN1CCCCCC1	T cruzi inh 57 (no result: CHOP inh, L major viab, Dynein cargo inh)
CC1(C)CCCN(C(=O)c2ccc3c(c2NCCO)C(=O)c2ccccc2C3=O)C1	L major viab 100
CC1(c2ccccc2Cl)NC(=O)N(CC(=O)NCc2ccco2)C1=O (configuration not stated)	none
CCOC(=O)CSC1=C(C#N)C(c2ccco2)C(C(=O)Nc2cccc(C(F)(F)F)c2)=C(C)N1 (configuration not stated)	none
O=C(CCc1nnc2ccc(N3CCC4(CC3)OCCO4)nn12)NCc1ccc(F)cc1	none (no result: CHOP inh, L major viab, Dynein cargo inh)
O=C(CCN1C(=O)C2C3C=CC(C4CC34)C2C1=O)Nc1ccc(Cl)cc1O (configuration not stated)	none (no result: CHOP inh, L major viab, Dynein cargo inh)
